ChEMBL document CHEMBL5058577, “EUbOPEN Chemogenomics Library 2 (Multiplex)” (2022)

Tested on: Fibroblast
Assay: Multiplex assay against human fibroblast
Type: toxicity, cell-based
Procedure, shortened: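 Values for tubulin, mitochondrial-mass and membrane-permeability phenotypes are per cents of cells with healthy nuclei. These cells were identified by CellPathfinder machine-learning gating of live cells that had been stained at seeding with Hoechst33342, BioTracker Green Microtubule Cytoskeleton Dye, MitoTracker Red and Annexin V Alexa Fluor 680 and imaged on a CQ1 microscope at 37°C and 5% CO2 after compound addition. The gating first set Hoechst high-intensity objects apart from normal cells, then split normal cells into healthy, pyknosed or fragmented nuclei, and pyknosed cells into mitotic or apoptotic.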

[1] = 12 h, 1 µM, compound concentration 1 uM, replicate 1
[2] = 12 h, 1 µM, compound concentration 1 uM, replicate 2
[3] = 12 h, 10 µM, compound concentration 10 uM, replicate 1
[4] = 12 h, 10 µM, compound concentration 10 uM, replicate 2
[5] = 24 h, 1 µM, compound concentration 1 uM, replicate 1
[6] = 24 h, 1 µM, compound concentration 1 uM, replicate 2
[7] = 24 h, 10 µM, compound concentration 10 uM, replicate 1
[8] = 24 h, 10 µM, compound concentration 10 uM, replicate 2
[9] = 48 h, 1 µM, compound concentration 1 uM, replicate 1
[10] = 48 h, 1 µM, compound concentration 1 uM, replicate 2
[11] = 48 h, 10 µM, compound concentration 10 uM, replicate 1
[12] = 48 h, 10 µM, compound concentration 10 uM, replicate 2

## N#Cc1cc(F)cc(-c2nc(-c3ccc(F)cn3)no2)c1
[1]
  Population Apoptotic (%): 28%
  Population Fragmented Nuclei (%): 21%
  Population Healthy Nuclei (%): 63%
  Population Hoechst High Intensity Objects (%): 0%
  Population Membrane Permeable-Phenotype (%): 2%
  Population Mitochondria Different-Phenotype (%): 5%
  Population Mitotic Cells (%): 71%
  Population Normal (%): 100%
  Population Pyknosed Nuclei (%): 15%
  Population Tubulin-Different-Phenotype (%): 22%
  Total Cell Count: 136
[2]
  Population Apoptotic (%): 38%
  Population Fragmented Nuclei (%): 32%
  Population Healthy Nuclei (%): 37%
  Population Hoechst High Intensity Objects (%): 6%
  Population Membrane Permeable-Phenotype (%): 15%
  Population Mitochondria Different-Phenotype (%): 6%
  Population Mitotic Cells (%): 61%
  Population Normal (%): 93%
  Population Pyknosed Nuclei (%): 29%
  Population Tubulin-Different-Phenotype (%): 48%
  Total Cell Count: 93
[3]
  Population Apoptotic (%): 48%
  Population Fragmented Nuclei (%): 15%
  Population Healthy Nuclei (%): 67%
  Population Hoechst High Intensity Objects (%): 1%
  Population Membrane Permeable-Phenotype (%): 2%
  Population Mitochondria Different-Phenotype (%): 5%
  Population Mitotic Cells (%): 51%
  Population Normal (%): 98%
  Population Pyknosed Nuclei (%): 17%
  Population Tubulin-Different-Phenotype (%): 23%
  Total Cell Count: 179
[4]
  Population Apoptotic (%): 28%
  Population Fragmented Nuclei (%): 42%
  Population Healthy Nuclei (%): 32%
  Population Hoechst High Intensity Objects (%): 8%
  Population Membrane Permeable-Phenotype (%): 9%
  Population Mitochondria Different-Phenotype (%): 12%
  Population Mitotic Cells (%): 72%
  Population Normal (%): 91%
  Population Pyknosed Nuclei (%): 24%
  Population Tubulin-Different-Phenotype (%): 36%
  Total Cell Count: 110
[5]
  Population Apoptotic (%): 40%
  Population Fragmented Nuclei (%): 19%
  Population Healthy Nuclei (%): 68%
  Population Hoechst High Intensity Objects (%): 2%
  Population Membrane Permeable-Phenotype (%): 1%
  Population Mitochondria Different-Phenotype (%): 3%
  Population Mitotic Cells (%): 60%
  Population Normal (%): 97%
  Population Pyknosed Nuclei (%): 11%
  Population Tubulin-Different-Phenotype (%): 18%
  Total Cell Count: 131
[6]
  Population Apoptotic (%): 27%
  Population Fragmented Nuclei (%): 39%
  Population Healthy Nuclei (%): 38%
  Population Hoechst High Intensity Objects (%): 7%
  Population Membrane Permeable-Phenotype (%): 12%
  Population Mitotic Cells (%): 72%
  Population Normal (%): 92%
  Population Pyknosed Nuclei (%): 22%
  Population Tubulin-Different-Phenotype (%): 58%
  Total Cell Count: 88
[7]
  Population Apoptotic (%): 70%
  Population Fragmented Nuclei (%): 12%
  Population Healthy Nuclei (%): 70%
  Population Hoechst High Intensity Objects (%): 4%
  Population Membrane Permeable-Phenotype (%): 0%
  Population Mitochondria Different-Phenotype (%): 6%
  Population Mitotic Cells (%): 29%
  Population Normal (%): 95%
  Population Pyknosed Nuclei (%): 16%
  Population Tubulin-Different-Phenotype (%): 22%
  Total Cell Count: 170
[8]
  Population Apoptotic (%): 35%
  Population Fragmented Nuclei (%): 47%
  Population Healthy Nuclei (%): 33%
  Population Hoechst High Intensity Objects (%): 11%
  Population Membrane Permeable-Phenotype (%): 5%
  Population Mitochondria Different-Phenotype (%): 11%
  Population Mitotic Cells (%): 65%
  Population Normal (%): 88%
  Population Pyknosed Nuclei (%): 18%
  Population Tubulin-Different-Phenotype (%): 41%
  Total Cell Count: 120
[9]
  Population Apoptotic (%): 61%
  Population Fragmented Nuclei (%): 21%
  Population Healthy Nuclei (%): 68%
  Population Hoechst High Intensity Objects (%): 1%
  Population Membrane Permeable-Phenotype (%): 0%
  Population Mitochondria Different-Phenotype (%): 3%
  Population Mitotic Cells (%): 38%
  Population Normal (%): 98%
  Population Pyknosed Nuclei (%): 9%
  Population Tubulin-Different-Phenotype (%): 23%
  Total Cell Count: 137
[10]
  Population Apoptotic (%): 50%
  Population Fragmented Nuclei (%): 45%
  Population Healthy Nuclei (%): 32%
  Population Hoechst High Intensity Objects (%): 5%
  Population Membrane Permeable-Phenotype (%): 3%
  Population Mitochondria Different-Phenotype (%): 7%
  Population Mitotic Cells (%): 50%
  Population Normal (%): 94%
  Population Pyknosed Nuclei (%): 22%
  Population Tubulin-Different-Phenotype (%): 57%
  Total Cell Count: 85
[11]
  Population Apoptotic (%): 84%
  Population Fragmented Nuclei (%): 20%
  Population Healthy Nuclei (%): 63%
  Population Hoechst High Intensity Objects (%): 7%
  Population Membrane Permeable-Phenotype (%): 0%
  Population Mitochondria Different-Phenotype (%): 11%
  Population Mitotic Cells (%): 16%
  Population Normal (%): 92%
  Population Pyknosed Nuclei (%): 16%
  Population Tubulin-Different-Phenotype (%): 28%
  Total Cell Count: 162
[12]
  Population Apoptotic (%): 50%
  Population Fragmented Nuclei (%): 44%
  Population Healthy Nuclei (%): 38%
  Population Hoechst High Intensity Objects (%): 5%
  Population Membrane Permeable-Phenotype (%): 15%
  Population Mitochondria Different-Phenotype (%): 5%
  Population Mitotic Cells (%): 50%
  Population Normal (%): 94%
  Population Pyknosed Nuclei (%): 17%
  Population Tubulin-Different-Phenotype (%): 50%
  Total Cell Count: 110
